Assay outcomes: PubChem BioAssay, The Scripps Research Institute Molecular Screening Center
CHRM5 antagonist: blocks acetylcholine activation of human M5 receptor; actives 0.59% (n = 360,000); CHO-hM5 cells, Fluo-8 calcium fluorescence, ACh EC80; P08912; AID 624040; inhibition, % at 3 µM;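 active = inhibition above a per-plate cutoff, the mean of that plate's test compounds plus 3 SD, cut at about 27% in these data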;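 also: 0% = acetylcholine EC80 with DMSO and 100% = DMSO without agonist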
CHRM5 agonist: CHRM5 agonism in calcium assay; actives 0.19% (n = 360,000); P08912; activation, % at 3 µM; CHO-K1 hM5 cells, Fluo-8 calcium fluorescence; 0% DMSO wells, 100% maximal acetylcholine response;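 active = activation above the run's mean over test compounds plus 3 SD, cut at about 23% in these data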;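 also: signal is peak over basal fluorescence ratio across the kinetic read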
M4 antag: CHRM4 antagonism in calcium assay; P08173; CHO-hM4 cells, ACh EC80, Fluo-8 calcium fluorescence; inhibition, % at 3 µM; actives 0.73% (n = 360,000);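 active = inhibition above its plate's cutoff, the mean inhibition of sample wells plus 3 SD, cut at about 27% in these data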;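 also: 0% = acetylcholine EC80 with DMSO and 100% = DMSO without agonist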
Target sequence (P08173 whole entry, looked up): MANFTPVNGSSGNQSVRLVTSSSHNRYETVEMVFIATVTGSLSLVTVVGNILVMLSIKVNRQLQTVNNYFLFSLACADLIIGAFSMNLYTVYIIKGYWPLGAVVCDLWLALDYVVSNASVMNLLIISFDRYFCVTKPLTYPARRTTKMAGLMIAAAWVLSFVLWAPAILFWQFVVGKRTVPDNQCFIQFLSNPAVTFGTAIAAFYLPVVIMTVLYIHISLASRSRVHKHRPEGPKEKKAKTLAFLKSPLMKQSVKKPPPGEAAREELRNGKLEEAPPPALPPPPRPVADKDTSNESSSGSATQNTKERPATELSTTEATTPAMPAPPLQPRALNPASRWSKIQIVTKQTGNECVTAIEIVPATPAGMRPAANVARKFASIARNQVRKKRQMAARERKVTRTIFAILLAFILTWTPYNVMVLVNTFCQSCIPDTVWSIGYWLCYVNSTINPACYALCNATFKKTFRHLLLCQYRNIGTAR
CHRM4 agonist: agonists of human muscarinic M4 receptor (CHRM4); P08173; CHO-K1 hM4/Gqi5, Fluo-8 calcium fluorescence; vehicle 0%, full acetylcholine response 100%; activation, % at 3 µM; actives 0.14% (n = 360,000);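 active = activation above the run mean over all test wells plus 3 SD, cut at about 32% in these data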;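 also: peak over basal fluorescence ratio per well then scaled between controls; 0% = DMSO wells and 100% = acetylcholine at EC100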
M4 PAM: potentiates acetylcholine response at human M4 receptor. P08173. CHO-K1 hM4/Gqi5, Fluo-8 calcium fluorescence, ACh EC20; 0% = ACh EC20, 100% = maximal ACh. activation, % at 3 µM. actives 0.4% (n = 360,000). AID 624126;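 active = activation above its plate's cutoff, the mean activation of sample wells plus 3 SD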
M5 PAM: potentiates acetylcholine response at human M5 receptor. P08912. CHO-K1 hM5, Fluo-8 calcium, ACh EC20 PAM; 0% = ACh EC20, 100% = ACh EC100. activation, % at 3 µM. actives 0.3% (n = 360,000);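 active = activation above the run cutoff, the mean activation of all test compounds plus 3 SD, cut at about 18% in these data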
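Measured by: Fluo-8 calcium fluorescence; material: human M5 receptor in CHO-K1 cells; schedule: Post-acetylcholine fluorescence recording 140 s; benchmarks: low control EC20 acetylcholine (0%), high control EC100 acetylcholine (100%); read-out: Max/basal fluorescence ratio as % of EC20–EC100 ACh window; compound: single dose, 3 µM nominal final test concentration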
* marks the source's active call; other numbers are inactive results. Only some compounds are listed: those with a hit (about 1.9% of all), similar ones and a draw of the others.

SMILES	CHRM5 antagonist	CHRM5 agonist	M4 antag	CHRM4 agonist	M4 PAM	M5 PAM
Cc1noc(NS(=O)(=O)c2ccc(NC(=O)Cc3ccc([N+](=O)[O-])cc3)cc2)c1C	-7	-3	-13	1	3	3
CC(C)(CCO)Nc1ncnc2onc(-c3ccc(F)cc3)c12	6	2	-3	1	1	1
Cc1cc(/C=C2\SC(=S)N(Cc3ccco3)C2=O)c(C)n1-c1cccnc1	-2	10	6	4	-2	2
Cc1c(CCOC(=O)c2cc([N+](=O)[O-])cc([N+](=O)[O-])c2)sc[n+]1CC(=O)c1ccccc1	3	-15	4	1	-9	4
O=C(NCCO)C(=O)Nc1cc2c3c(c1)CC(=O)N3CCC2	1	-4	1	-1	14*	8
CN(CC(=O)Nc1cccc(C#N)c1)Cc1ccc(Cl)cc1	6	-4	-9	3	6	1
O=[N+]([O-])c1ccc(N2N=C(c3ccccc3)CC2c2ccccc2O)cc1 (stereo not drawn)	14	7	26	21	-23	-6
CCOC(=O)C1(CCc2ccccc2)CCN(Cc2cccc3nccnc23)CC1	16	-12	-2	7	-10	-29
CC(=O)Nc1ccc(S(=O)(=O)N(Cc2ccccc2)c2ccccc2F)cc1	3	-7	-3	3	-1	-11
CN(CCN1CCOCC1)C(=O)CC1C(=O)NCCN1Cc1ccccc1C(F)(F)F (stereo not drawn)	1	-5	-13	1	19*	-1
COc1cc2c(cc1Cl)/C(=C\CCN(C)C)c1ccccc1S2	25	-4	33*	8	-35	-18
COc1ccc([C@H]2CC(=O)C=C(c3ccc(C(F)(F)F)c(C(F)(F)F)c3)C2)cc1OC	-8	-1	-25	1	4	20*
CCN(Cc1ccccc1)C(=O)C1CCN(S(=O)(=O)c2ccc3c(c2)OCCO3)CC1	1	37*	-2	5	1	-3
CCCCCCn1cc(C(=O)OCC)c(=O)c2cc(F)c(F)cc21	-2	0	15	-1	38*	16
CC(=O)Nc1cc(S(=O)(=O)C(F)(F)F)ccc1Cl	-10	-2	-2	0	1	19*
c1cc(-n2nnc3cnccc32)ccn1	10	3	7	0	-3	3
COc1ccc(OC(C)C(=O)Nc2cccc(OC)c2)cc1 (stereo not drawn)	-12	-6	-14	0	5	19*
CC1CCN(c2ccc3c(c2)S(=O)(=O)c2cccc(C(=O)NC[C@@H]4CCCO4)c2C3=O)CC1	24	12	16	28	-14	-30
CCc1ccc(N(C(=O)c2csnn2)C(C(=O)NC2CCCC2)c2cccnc2)cc1 (stereo not drawn)	9	-2	-14	2	-3	-5
CCOC(=O)C1CCCN(C(=O)Cn2nc(C)c3c(C)n(-c4ccccc4)nc3c2=O)C1 (stereo not drawn)	2	-2	0	1	17*	13
Cc1ccc(CN2CCC(CNC(=O)C3CCCN(c4ncnc5c4nc4n5CCCCC4)C3)CC2)cc1 (stereo not drawn)	2	-12	38*	1	-26	-2
Cc1c(CCOC(=O)c2ccccc2)sc[n+]1CC(=O)c1ccc(Br)cc1	28*	-6	28*	1	-16	-18
CNC(=O)c1[nH]cnc1C(=O)Nc1ccc(Cl)cc1	10	-2	-3	9	-1	-5
Cc1ccccc1Nc1c(-c2ccc(N3CCOCC3)cc2)nc2cnccn12	1	1	0	0	7	4
O=C(Nc1nc(-c2ccc(F)c(F)c2)cs1)c1cc([N+](=O)[O-])ccc1N1CCOCC1	3	0	-2	0	7	-2
SMILES	CHRM5 antagonist	CHRM5 agonist	M4 antag	CHRM4 agonist	M4 PAM	M5 PAM
O=C(Nc1nc(=S)ss1)c1ccc(Cl)cc1Cl	-9	-3	-9	1	6	7
Cc1ccc(NC(=O)C2CCCN(S(=O)(=O)c3ccc(-n4cnnn4)cc3)C2)cc1 (stereo not drawn)	9	-1	2	1	7	0
CC(C)(C)C(=O)c1sc2nc(-c3cccs3)cc(C(F)(F)F)c2c1N	-9	0	9	1	-1	6
COc1ccc(NC(=O)CN(C)C(=O)c2ccc(-c3ccccc3Cl)o2)cc1	2	-1	-4	3	-6	2
COc1ccccc1Cn1c(C)c(C(=O)NCc2ccc(C#N)cc2)sc1=O	11	28*	20	37*	-18	-13
COc1ccc(/C=C/C(=O)Nc2cccc(S(=O)(=O)NC3=NCCCCC3)c2)c(OC)c1	3	-1	-9	19	1	-15
O=C(c1ccc2c(=O)n3c(nc2c1)CCCCC3)N1CCN(c2ccccc2)CC1	-4	1	-7	2	-10	-3
Nc1nc(SCC(=O)Nc2ccc([N+](=O)[O-])cc2)[nH]c(=O)c1NC(=O)c1ccc(Br)o1	-5	-1	-5	0	6	-2
CC1CCCCN1CC(=O)Nc1ccc(N2CCCCCC2)cc1 (stereo not drawn)	-3	-12	5	2	-14	-7
Cc1ccc(C2=NO[C@@](CC(=O)O)(C(=O)Nc3ccc4c(c3)OCCO4)C2)cc1	0	-2	-6	1	2	2
CCOc1ccc2cc(S(=O)(=O)N3CCN(C)CC3)ccc2c1	2	-6	-2	4	15*	2
COC(=O)c1c(C(=O)OC)c2c(-c3ccccc3)cc3cccc1n32	32*	9	1	7	-5	-5
Cn1nnnc1SCCNCc1ccccc1OCc1ccc(Cl)cc1	7	-2	27*	4	-27	-4
CSc1cccc(CN2CCC(Oc3cccc(C(=O)N4CCCC4)c3)CC2)c1	28*	-8	-3	4	-11	-15
Cc1csc2c(N3CCN(C(=S)Nc4ccc(F)cc4F)CC3)ncnc12	29*	5	-18	15	-34	-30
Cc1ccc(C(=O)N2CCN(c3ccc(N4CCOCC4)nn3)CC2)cc1C	-1	0	-3	1	18*	9
O=C1CSC(=S)N1c1ccc(F)c(Cl)c1	33*	6	4	12	-7	-12
CC(NC(=O)COC(=O)c1ccc([N+](=O)[O-])s1)c1ccccc1 (stereo not drawn)	9	1	-1	2	12	32*
Cc1cc(N2CCCC2)c(F)cc1/C=C\[N+](=O)[O-]	64*	25*	11	30	-9	-13
O=C(O)c1cnn(-c2nc(-c3ccc(F)cc3)cs2)c1C(F)(F)F	-6	-3	-6	0	23*	4
O=C(Nc1ccc(F)cc1F)Nc1csc2ccccc12	33*	-2	6	12	-13	-31
